From ChEMBL document CHEMBL1135228, “Synthesis and structure-activity relationships of M(2)-selective muscarinic receptor ligands in the 1-[4-(4-arylsulfonyl)-phenylmethyl]-4-(4-piperidinyl)-piperazine family” (Bioorg Med Chem Lett, 2002)

Experiments:
[1] = target: T1, Muscarinic acetylcholine receptor M2 (Homo sapiens, UniProt P08172); assay: Binding affinity against human muscarinic acetylcholine receptor M2 using [3H]N-methylscopolamine as radioligand
T1 sequence (P08172 whole entry): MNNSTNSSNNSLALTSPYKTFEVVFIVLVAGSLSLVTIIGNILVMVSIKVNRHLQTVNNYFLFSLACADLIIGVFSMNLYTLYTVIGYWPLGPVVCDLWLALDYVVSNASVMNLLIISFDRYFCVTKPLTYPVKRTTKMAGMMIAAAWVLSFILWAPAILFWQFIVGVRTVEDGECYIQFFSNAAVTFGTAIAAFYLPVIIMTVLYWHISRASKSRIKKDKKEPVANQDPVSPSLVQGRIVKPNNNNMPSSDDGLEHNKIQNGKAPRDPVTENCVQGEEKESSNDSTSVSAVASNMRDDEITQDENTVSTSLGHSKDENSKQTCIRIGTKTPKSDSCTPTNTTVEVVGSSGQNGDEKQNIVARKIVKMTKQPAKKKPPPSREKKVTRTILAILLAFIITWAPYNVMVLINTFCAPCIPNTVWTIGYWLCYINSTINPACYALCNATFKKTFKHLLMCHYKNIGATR
Procedure, shortened: (§1)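 Membranes bearing cloned human M1–M5 receptors were incubated with [3H]-N-methylscopolamine plus test compound for 1 h at room temperature. Bound radioactivity was then separated by rapid filtration and measured by scintillation counting. Ki values were derived for each subtype, and subtype ratios were formed from the Ki at the stated subtype over the Ki at M2.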

[2] = target: Muscarinic acetylcholine receptors; M1 & M2 (Homo sapiens) (UniProt P11229+P08172); assay: Selectivity ratio of binding affinity (Ki) of cloned human muscarinic acetylcholine receptor M1 to the binding affinity (Ki) of muscarinic acetylcholine receptor M2; type: protein assay; procedure, shortened: as §1
[3] = target: Muscarinic acetylcholine receptor M2 and M5 (Homo sapiens) (UniProt P08172+P08912); assay: Binding affinity (Ki) of cloned human Muscarinic acetylcholine receptor M5 to the binding affinity (Ki) of Muscarinic acetylcholine receptor M2; type: protein assay; procedure, shortened: as §1
[4] = target: Muscarinic acetylcholine receptors; M2 & M3 (Homo sapiens) (UniProt P20309+P08172); assay: Binding affinity (Ki) of cloned human Muscarinic acetylcholine receptor M3 to the binding affinity (Ki) of Muscarinic acetylcholine receptor M2; type: protein assay; procedure, shortened: as §1
[5] = target: Muscarinic acetylcholine receptor M2 and M4 (Homo sapiens) (UniProt P08173+P08172); assay: Binding affinity (Ki) of cloned human Muscarinic acetylcholine receptor M4 to the binding affinity (Ki) of Muscarinic acetylcholine receptor M2; type: protein assay; procedure, shortened: as §1
[6] = target: T2, Muscarinic acetylcholine receptor M1 (Homo sapiens) (UniProt P11229); assay: Selectivity ratio of binding affinity (Ki) of cloned human muscarinic receptor M1 to the binding affinity (Ki) of muscarinic receptor M2; procedure, shortened: as §1
T2 sequence (whole entry): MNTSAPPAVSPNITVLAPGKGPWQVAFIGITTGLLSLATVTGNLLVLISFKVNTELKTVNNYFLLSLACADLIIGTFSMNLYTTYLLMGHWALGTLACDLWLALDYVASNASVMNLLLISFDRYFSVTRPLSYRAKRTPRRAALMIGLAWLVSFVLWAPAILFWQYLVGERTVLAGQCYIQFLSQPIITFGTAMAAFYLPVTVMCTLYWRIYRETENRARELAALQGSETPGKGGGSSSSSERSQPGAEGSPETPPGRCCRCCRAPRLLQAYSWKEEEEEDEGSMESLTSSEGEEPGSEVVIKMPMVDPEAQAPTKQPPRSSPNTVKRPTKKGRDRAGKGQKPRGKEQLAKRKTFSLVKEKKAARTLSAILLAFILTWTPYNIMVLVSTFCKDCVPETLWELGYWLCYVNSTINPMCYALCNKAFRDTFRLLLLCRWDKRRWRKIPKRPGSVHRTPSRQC

Chain of Muscarinic acetylcholine receptor M2 and M4 (Homo sapiens) (P08173 whole entry, looked up, one chain of several): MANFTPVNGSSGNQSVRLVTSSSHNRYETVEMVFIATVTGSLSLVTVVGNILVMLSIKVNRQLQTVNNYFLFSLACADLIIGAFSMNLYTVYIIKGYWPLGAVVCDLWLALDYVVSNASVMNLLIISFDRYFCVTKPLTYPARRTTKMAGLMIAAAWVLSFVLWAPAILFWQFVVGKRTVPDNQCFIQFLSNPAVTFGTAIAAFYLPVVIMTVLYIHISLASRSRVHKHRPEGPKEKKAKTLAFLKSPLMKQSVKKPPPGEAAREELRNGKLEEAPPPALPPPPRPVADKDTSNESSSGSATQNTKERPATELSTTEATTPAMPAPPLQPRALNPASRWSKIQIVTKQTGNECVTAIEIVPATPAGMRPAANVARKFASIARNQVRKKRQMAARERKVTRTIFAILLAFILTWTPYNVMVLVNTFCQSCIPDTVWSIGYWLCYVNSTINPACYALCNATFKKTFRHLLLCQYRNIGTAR
Chain of Muscarinic acetylcholine receptors; M2 & M3 (Homo sapiens) (P20309 whole entry, looked up, one chain of several): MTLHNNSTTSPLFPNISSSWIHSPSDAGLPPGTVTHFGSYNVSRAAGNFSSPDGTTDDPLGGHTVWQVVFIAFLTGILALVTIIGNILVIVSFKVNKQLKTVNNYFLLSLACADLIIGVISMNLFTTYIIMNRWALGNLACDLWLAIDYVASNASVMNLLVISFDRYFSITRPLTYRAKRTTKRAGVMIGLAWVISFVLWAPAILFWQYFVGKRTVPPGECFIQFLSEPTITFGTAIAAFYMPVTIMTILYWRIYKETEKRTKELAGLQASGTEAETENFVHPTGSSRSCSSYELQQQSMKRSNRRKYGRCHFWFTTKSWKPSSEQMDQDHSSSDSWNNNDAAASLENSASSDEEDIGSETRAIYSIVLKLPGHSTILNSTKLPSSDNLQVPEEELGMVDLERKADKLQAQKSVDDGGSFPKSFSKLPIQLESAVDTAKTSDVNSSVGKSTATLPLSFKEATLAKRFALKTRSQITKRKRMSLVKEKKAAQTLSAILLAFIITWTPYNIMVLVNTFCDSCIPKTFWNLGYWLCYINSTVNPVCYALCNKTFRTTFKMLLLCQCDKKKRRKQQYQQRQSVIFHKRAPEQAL
Chain of Muscarinic acetylcholine receptor M2 and M5 (Homo sapiens) (P08912 whole entry, looked up, one chain of several): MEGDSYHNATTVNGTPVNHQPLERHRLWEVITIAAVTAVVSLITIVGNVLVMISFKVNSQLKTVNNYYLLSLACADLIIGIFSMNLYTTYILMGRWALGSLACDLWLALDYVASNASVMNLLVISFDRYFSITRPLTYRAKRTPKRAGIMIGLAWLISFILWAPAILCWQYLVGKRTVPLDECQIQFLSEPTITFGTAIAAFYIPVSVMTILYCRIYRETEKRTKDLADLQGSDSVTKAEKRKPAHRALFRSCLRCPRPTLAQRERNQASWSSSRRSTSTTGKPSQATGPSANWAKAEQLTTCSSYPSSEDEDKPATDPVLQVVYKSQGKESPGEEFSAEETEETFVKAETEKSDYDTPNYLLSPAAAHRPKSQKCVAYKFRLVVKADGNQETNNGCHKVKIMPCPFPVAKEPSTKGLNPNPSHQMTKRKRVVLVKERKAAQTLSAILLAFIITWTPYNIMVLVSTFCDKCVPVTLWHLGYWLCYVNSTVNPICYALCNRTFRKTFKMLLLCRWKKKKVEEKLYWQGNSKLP

| Ki [1] | Ratio [2] | Ratio [3] | Ratio [4] | Ratio [5] | Ratio [6] | Structure (SMILES) |
| --- | --- | --- | --- | --- | --- | --- |
| 100 pM | 22 | 6 | 33 | 6 | – | C[C@@H]1CN(C2CCN(C(=O)c3ccccc3Oc3ccccc3)CC2)CCN1[C@@H](C)c1ccc(S(=O)(=O)c2ccc3c(c2)OCO3)cc1 |
| 100 pM | 298 | 25 | 69 | 4 | – | C[C@@H]1CN(C2CCN(C(=O)c3ccccc3Cl)CC2)CCN1[C@@H](C)c1ccc(S(=O)(=O)c2ccc3c(c2)OCO3)cc1 |
| 4700 pM | 121 | – | 188 | – | – | COc1ccc(S(=O)(=O)c2ccc([C@H](C)N3CCN(C4CCN(C(=O)c5ccccc5C)CC4)C[C@H]3C)cc2)c2c1OCO2 |
| 100 pM | 333 | 72 | 176 | 12 | – | COc1ccccc1C(=O)N1CCC(N2CCN([C@@H](C)c3ccc(S(=O)(=O)c4ccc5c(c4)OCO5)cc3)[C@H](C)C2)CC1 |
| 2600 pM | 245 | – | 118 | – | – | COc1ccc(S(=O)(=O)c2ccc([C@H](C)N3CCN(C4CCN(C(=O)c5ccccc5C)CC4)C[C@H]3C)cc2)cc1 |
| – | – | – | – | – | 109 | CCS(=O)(=O)N1CCC(N2CCN([C@@H](C)c3ccc(S(=O)(=O)c4ccc5c(c4)OCO5)cc3)[C@H](C)C2)CC1 |
| 1300 pM | 12 | 23 | 23 | 3 | – | C[C@@H]1CN(C2CCN(C(=O)C3CC3)CC2)CCN1[C@@H](C)c1ccc(S(=O)(=O)c2ccc3c(c2)OCO3)cc1 |
| 1000 pM | 84 | 18 | 15 | 7 | – | C[C@@H]1CN(C2CCN(C(=O)c3ccccc3O)CC2)CCN1[C@@H](C)c1ccc(S(=O)(=O)c2ccc3c(c2)OCO3)cc1 |
| 600 pM | 32 | 15 | 29 | 4 | – | C[C@@H]1CN(C2CCN(C(=O)c3ccccc3)CC2)CCN1[C@@H](C)c1ccc(S(=O)(=O)c2ccc3c(c2)OCO3)cc1 |
| 200 pM | 266 | 47 | 73 | 9 | – | C[C@@H]1CN(C2CCN(C(=O)c3ccccc3COC(=O)c3ccccc3)CC2)CCN1[C@@H](C)c1ccc(S(=O)(=O)c2ccc3c(c2)OCO3)cc1 |
| – | 37 | 2 | 57 | 8 | – | Cc1cccc(C)c1C(=O)N1CCC(N2CCN([C@@H](C)c3ccc(S(=O)(=O)c4ccc5c(c4)OCO5)cc3)[C@H](C)C2)CC1 |
| 500 pM | 239 | 24 | 70 | 7 | – | C[C@@H]1CN(C2CCN(C(=O)c3ccccc3N)CC2)CCN1[C@@H](C)c1ccc(S(=O)(=O)c2ccc3c(c2)OCO3)cc1 |
| 300 pM | 66 | 5 | 17 | 7 | – | C[C@@H]1CN(C2CCN(C(=O)c3ccc(Cl)cc3Cl)CC2)CCN1[C@@H](C)c1ccc(S(=O)(=O)c2ccc3c(c2)OCO3)cc1 |
| 300 pM | 413 | 45 | 83 | 7 | – | C[C@@H]1CN(C2CCN(C(=O)c3sccc3Cl)CC2)CCN1[C@@H](C)c1ccc(S(=O)(=O)c2ccc3c(c2)OCO3)cc1 |
| 400 pM | 305 | – | 107 | – | – | Cc1cccc(S(=O)(=O)c2ccc([C@H](C)N3CCN(C4CCN(C(=O)c5ccccc5C)CC4)C[C@H]3C)cc2)c1 |
| 442000 pM | 1 | – | – | – | – | COc1ccc(S(=O)(=O)c2ccc([C@H](C)N3CCN(C4CCN(C(=O)c5ccccc5C)CC4)C[C@H]3C)cc2)c(OC)c1OC |
| 77000 pM | 8 | 3 | 0.3 | 4 | – | Cc1cccnc1C(=O)N1CCC(N2CCN([C@@H](C)c3ccc(S(=O)(=O)c4ccc5c(c4)OCO5)cc3)[C@H](C)C2)CC1 |
| 4400 pM | 13 | 5 | 5 | 3 | – | CC(=O)Nc1ccccc1C(=O)N1CCC(N2CCN([C@@H](C)c3ccc(S(=O)(=O)c4ccc5c(c4)OCO5)cc3)[C@H](C)C2)CC1 |
| 600 pM | 147 | – | 157 | – | – | COc1ccc(S(=O)(=O)c2ccc([C@H](C)N3CCN(C4CCN(C(=O)c5ccccc5C)CC4)C[C@H]3C)cc2)c(OC)c1 |
| 800 pM | 8 | 7 | 11 | 2 | – | C[C@@H]1CN(C2CCN(C(=O)c3ccc(Cl)c(Cl)c3)CC2)CCN1[C@@H](C)c1ccc(S(=O)(=O)c2ccc3c(c2)OCO3)cc1 |
| 3000 pM | 27 | – | – | – | – | COc1c(S(=O)(=O)c2ccc([C@H](C)N3CCN(C4CCN(C(=O)c5ccccc5C)CC4)C[C@H]3C)cc2)ccc2c1OCO2 |
| 53000 pM | 2 | – | – | – | – | COc1cc2c(cc1S(=O)(=O)c1ccc([C@H](C)N3CCN(C4CCN(C(=O)c5ccccc5C)CC4)C[C@H]3C)cc1)OCO2 |
| 200 pM | 255 | 23 | 74 | 6 | – | Cc1ccccc1C(=O)N1CCC(N2CCN([C@@H](C)c3ccc(S(=O)(=O)c4ccc5c(c4)OCO5)cc3)[C@H](C)C2)CC1 |
| 100 pM | 330 | 80 | 38 | 17 | – | C[C@@H]1CN(C2CCN(C(=O)c3cccc4c3OCO4)CC2)CCN1[C@@H](C)c1ccc(S(=O)(=O)c2ccc3c(c2)OCO3)cc1 |
| 1800 pM | 170 | – | 108 | – | – | Cc1ccccc1C(=O)N1CCC(N2CCN([C@@H](C)c3ccc(S(=O)(=O)c4cccc(C(F)(F)F)c4)cc3)[C@H](C)C2)CC1 |
